{"source": "paper PMC6706283", "about": "(Bioorganic & medicinal chemistry, 2019)", "key": {"human washed platelets": {"tested_on": "human washed platelets", "assay": "human platelet aggregation assay", "type": "cell-based", "conditions": "parmodulin 10 μM, SFLLRN-NH2 1.5 μM", "how_it_was_run": "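Washed human platelets were incubated with test compound (10 µM), then stimulated with PAR1/2 agonist SFLLRN-NH2 (1.5 µM). Aggregation traces were recorded against DMSO vehicle control traces.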"}, "PAR2": {"target": "T1, PAR2 (Homo sapiens, UniProt P55085)", "T1 sequence (P55085 26-397)": "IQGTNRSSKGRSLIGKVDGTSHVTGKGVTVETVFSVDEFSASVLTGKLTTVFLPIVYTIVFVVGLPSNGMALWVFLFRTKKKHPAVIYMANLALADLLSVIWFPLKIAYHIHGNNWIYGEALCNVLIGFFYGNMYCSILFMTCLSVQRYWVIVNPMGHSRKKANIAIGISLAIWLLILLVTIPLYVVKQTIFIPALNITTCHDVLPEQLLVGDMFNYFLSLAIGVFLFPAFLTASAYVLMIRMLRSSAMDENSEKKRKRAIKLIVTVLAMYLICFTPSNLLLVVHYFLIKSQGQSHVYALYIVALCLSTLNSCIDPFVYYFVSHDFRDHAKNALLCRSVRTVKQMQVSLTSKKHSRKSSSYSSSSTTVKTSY", "assay": "PAR2", "type": "cell-based", "conditions": "parmodulins 10 μM, vorapaxar 0.316 μM; SLIGKV-NH2 3.16 μM", "how_it_was_run": "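Intracellular Ca2+ mobilization assay in EA.hy926 endothelial cells. Cells were pretreated with test compound (10 µM) or reference antagonist (0.316 µM), then stimulated with PAR2 agonist SLIGKV-NH2 (3.16 µM). A parallel run stimulated with PAR1 agonist TFLLRN-NH2 at 3.16 µM.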"}, "[1]": {"target": "SERT (serotonin transporter) (Homo sapiens, UniProt P31645)", "sequence (P31645 whole entry, species assumed)": "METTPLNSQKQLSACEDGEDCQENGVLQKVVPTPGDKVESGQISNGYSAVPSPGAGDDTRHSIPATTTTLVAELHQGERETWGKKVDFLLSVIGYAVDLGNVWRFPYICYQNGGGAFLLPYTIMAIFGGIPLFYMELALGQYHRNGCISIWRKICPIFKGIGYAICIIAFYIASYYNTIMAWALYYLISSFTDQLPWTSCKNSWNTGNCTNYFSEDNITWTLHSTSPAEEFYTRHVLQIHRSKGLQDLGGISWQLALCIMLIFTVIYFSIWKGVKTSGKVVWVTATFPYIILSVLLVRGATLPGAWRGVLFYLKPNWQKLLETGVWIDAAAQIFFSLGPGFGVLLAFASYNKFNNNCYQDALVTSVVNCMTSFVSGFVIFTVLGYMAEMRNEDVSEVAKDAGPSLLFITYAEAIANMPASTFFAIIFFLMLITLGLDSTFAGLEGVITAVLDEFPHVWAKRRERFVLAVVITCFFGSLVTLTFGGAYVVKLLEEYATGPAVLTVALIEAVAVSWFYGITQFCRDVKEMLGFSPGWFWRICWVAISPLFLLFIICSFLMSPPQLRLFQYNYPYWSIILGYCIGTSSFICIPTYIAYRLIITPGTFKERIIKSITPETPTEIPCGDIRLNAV", "assay": "PDSP radioligand binding, SERT", "conditions": "read-out: mean % inhibition of binding, SERT"}, "[2]": {"conditions": "after 5 h; cited from earlier work"}, "[3]": {"assay": "human liver microsome stability", "type": "in vitro ADME", "conditions": "1 h"}, "tissue factor (TF) mRNA": {"tested_on": "tissue factor (TF) mRNA", "assay": "qPCR assay of TNF-α induced tissue factor expression in HUVEC", "type": "cell-based, human", "conditions": "10 μM, TNF-α 25 ng/mL added at 1 h, mRNA at 4 h", "how_it_was_run": "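HUVEC were treated with test compound (10 µM) at t = 0 and TNF-α (25 ng/mL) at t = 1 h. Tissue factor mRNA was quantified by qPCR at t = 4 h, n = 3. Analysis by one-way ANOVA with Bonferroni multiple-comparisons test.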"}, "PAR1 [4]": {"target": "T2, PAR1 (Homo sapiens, UniProt P25116)", "T2 sequence (P25116 22-425)": "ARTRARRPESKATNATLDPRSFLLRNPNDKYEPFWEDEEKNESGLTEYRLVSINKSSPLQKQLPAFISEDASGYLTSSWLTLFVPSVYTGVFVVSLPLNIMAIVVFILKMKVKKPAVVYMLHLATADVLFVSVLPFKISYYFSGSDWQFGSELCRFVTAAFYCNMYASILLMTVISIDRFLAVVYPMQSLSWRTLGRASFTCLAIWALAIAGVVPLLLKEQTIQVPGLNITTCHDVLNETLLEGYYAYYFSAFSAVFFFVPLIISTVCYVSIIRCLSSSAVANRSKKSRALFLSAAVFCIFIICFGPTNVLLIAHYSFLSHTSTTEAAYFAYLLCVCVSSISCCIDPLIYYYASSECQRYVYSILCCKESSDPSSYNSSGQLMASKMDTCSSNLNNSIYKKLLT", "assay": "intracellular calcium mobilization", "type": "cell-based", "conditions": "for activity in the iCa2+ assay (in words): EA.hy926 cells, TFLLRN-NH2", "how_it_was_run": "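Adherent EA.hy926 endothelial cells in 96-well plates; intracellular Ca2+ mobilization triggered by PAR1 tethered-ligand peptide TFLLRN-NH2 (5 µM). Single-point screen: test compound at 10 µM, % inhibition from n = 4 wells unless noted, with SEM. IC50: 3 wells per concentration, curves fitted by 4-variable non-linear regression. Summary IC50 is the average of independent assays. Selectivity run used agonist at 3.16 µM.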"}, "PAR1 [5]": {"target": "T2, PAR1", "type": "cell-based", "conditions": "increasing concentrations of antagonist", "how_it_was_run": "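EA.hy926 endothelial cells; Ca2+ mobilization concentration-response curves for PAR1 agonist TFLLRN-NH2 were recorded at several increasing concentrations of test compound. Agonist efficacy was compared across antagonist levels.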"}, "[6]": {"target": "5HT-5A (5-hydroxytryptamine receptor) (Homo sapiens, UniProt P47898)", "sequence (P47898 whole entry, species assumed)": "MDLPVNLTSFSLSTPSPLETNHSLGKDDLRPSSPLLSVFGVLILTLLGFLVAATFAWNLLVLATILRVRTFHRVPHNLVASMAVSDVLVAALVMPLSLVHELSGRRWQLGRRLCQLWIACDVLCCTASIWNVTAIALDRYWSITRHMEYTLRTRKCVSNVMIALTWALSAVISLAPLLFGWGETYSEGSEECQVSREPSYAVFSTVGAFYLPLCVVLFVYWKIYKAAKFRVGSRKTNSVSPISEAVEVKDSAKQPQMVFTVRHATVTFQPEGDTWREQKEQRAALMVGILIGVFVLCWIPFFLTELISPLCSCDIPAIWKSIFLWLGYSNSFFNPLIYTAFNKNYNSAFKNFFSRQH", "assay": "PDSP radioligand binding, 5HT-5A", "conditions": "read-out: mean % inhibition of binding, 5HT-5A"}, "hepG2 cells": {"tested_on": "hepG2 cells", "assay": "cytotoxicity in hepG2 cells", "type": "cell-based", "conditions": "human hepG2 cells"}, "platelets": {"tested_on": "platelets", "conditions": "cited from earlier work"}, "[7]": {"conditions": "cited from earlier work"}, "PAR1 [8]": {"target": "T2, PAR1", "conditions": "cited from earlier work"}}, "note": "Entries after “also recorded” stand apart in the source; their conditions may differ. Where two headings read alike, the source gives them in different places."}
{"smiles": "CCCC(=O)Nc1cccc(NC(=O)c2ccccc2Br)c1", "note": "[ML161]", "values": [{"measurement": "inhibition of platelet aggregation", "setting": "human washed platelets", "result": "Complete inhibition"}, {"measurement": "PAR2 activity?", "setting": "PAR2", "result": "None observed"}, {"measurement": "inhibition at 10 µM", "setting": "[1]", "result": -44, "unit": "%"}, {"measurement": "stability in mouse plasma, % remaining", "setting": "[2]", "result": 2, "unit": "%"}, {"measurement": "Microsomal stability", "setting": "[3]", "result": "99% (1 h, human)"}, {"measurement": "effect on TNF-α induced TF expression (mRNA)", "setting": "tissue factor (TF) mRNA", "result": "blocked the ~3-fold increase in TF expression"}]}
{"smiles": "O=C(Nc1cccc(NC(=O)c2ccccc2Br)c1)c1cnco1", "note": "[NRD-21, N-[3-(2-bromobenzamido)phenyl]-1,3-oxazole-5-carboxamide]", "values": [{"measurement": "inhibition of platelet aggregation", "setting": "human washed platelets", "result": "Complete inhibition"}, {"measurement": "PAR2 activity?", "setting": "PAR2", "result": "None observed"}, {"measurement": "inhibition at 10 µM", "setting": "[1]", "result": -44, "unit": "%"}, {"measurement": "activity in the iCa2+ assay (in words)", "setting": "PAR1 [4]; listed as 38", "result": "very good inhibition; also recorded: much better efficacy than 39"}, {"measurement": "effect on the efficacy of the PAR1 agonist TFLLRN-NH2", "setting": "PAR1 [5]", "result": "reduction in efficacy"}, {"measurement": "inhibition at 10 µM", "setting": "[6]", "result": -31, "unit": "%"}, {"measurement": "effect on TNF-α induced TF expression (mRNA)", "setting": "tissue factor (TF) mRNA", "result": "below baseline levels"}, {"measurement": "Cytotoxicity (CC50)", "setting": "hepG2 cells", "result": "no measurable toxicity"}]}
{"smiles": "CC(C)CC(=O)Nc1cccc(NC(=O)c2ccccc2Br)c1", "note": "[compound 2]", "values": [{"measurement": "inhibition in the platelet P-selectin assay (in words)", "setting": "platelets", "result": "equipotent to ML161"}, {"measurement": "stability in mouse plasma, % remaining", "setting": "[2]", "result": 65, "unit": "%"}, {"measurement": "solubility in water with 1% DMSO", "setting": "[7]", "result": 9, "unit": "µM"}, {"measurement": "activity in the endothelial iCa2+ assay (in words)", "setting": "PAR1 [8]; EA.hy926 cells", "result": "mediocre inhibition"}]}
{"smiles": "O=C(Nc1cccc(NC(=O)C2CCCC2)c1)c1ccccc1Br", "note": "[compound 3]", "values": [{"measurement": "activity in the iCa2+ assay (in words)", "setting": "PAR1 [4]", "result": "moderate inhibition"}]}
{"smiles": "CCCCNc1cccc(NC(=O)c2ccccc2Br)c1", "note": "[compound 5]", "values": [{"measurement": "activity in the iCa2+ assay (in words)", "setting": "PAR1 [8]; as previously reported", "result": "very good activity"}]}
{"smiles": "CCC(C)C(=O)Nc1cccc(NC(=O)c2ccccc2Br)c1", "note": "(centres unmarked) [compound 7]", "values": [{"measurement": "activity in the iCa2+ assay (in words)", "setting": "PAR1 [4]", "result": "weak efficacy"}]}
{"smiles": "CCC(=O)Nc1cccc(NC(=O)c2ccccc2Br)c1", "note": "[compound 8]", "values": [{"measurement": "activity in the iCa2+ assay (in words)", "setting": "PAR1 [4]", "result": "decreased activity"}]}
{"smiles": "CCCCC(=O)Nc1cccc(NC(=O)c2ccccc2Br)c1", "note": "[compound 10]", "values": [{"measurement": "activity in the iCa2+ assay (in words)", "setting": "PAR1 [4]", "result": "decreased efficacy and/or potency"}]}
{"smiles": "C#CCCC(=O)Nc1cccc(NC(=O)c2ccccc2Br)c1", "note": "[compound 11]", "values": [{"measurement": "activity in the iCa2+ assay (in words)", "setting": "PAR1 [4]", "result": "decreased efficacy and/or potency"}]}
{"smiles": "CCCCOc1cccc(NC(=O)c2ccccc2Br)c1", "note": "[compound 24]", "values": [{"measurement": "activity in the iCa2+ assay (in words)", "setting": "PAR1 [4]", "result": "moderate activity"}]}
{"smiles": "CN(C)CC(=O)Nc1cccc(NC(=O)c2ccccc2Br)c1", "note": "[compound 25]", "values": [{"measurement": "activity in the iCa2+ assay (in words)", "setting": "PAR1 [4]", "result": "complete loss of activity"}]}
{"smiles": "CCCN(CCC)c1cccc(NC(=O)c2ccccc2Br)c1", "note": "[compound 26]", "values": [{"measurement": "activity in the iCa2+ assay (in words)", "setting": "PAR1 [4]", "result": "weak activity"}]}
{"smiles": "COCCNc1cccc(NC(=O)c2ccccc2Br)c1", "note": "[compound 27]", "values": [{"measurement": "activity in the iCa2+ assay (in words)", "setting": "PAR1 [4]", "result": "weak activity"}]}
{"smiles": "CCCNCc1cccc(NC(=O)c2ccccc2Br)c1", "note": "[compound 28]", "values": [{"measurement": "activity in the iCa2+ assay (in words)", "setting": "PAR1 [4]", "result": "steep drop in efficacy"}]}
{"smiles": "O=C(Nc1cccc(NC2CCCC2)c1)c1ccccc1Br", "note": "[compound 29]", "values": [{"measurement": "activity in the iCa2+ assay (in words)", "setting": "PAR1 [4]", "result": "evidence of activation"}]}
{"smiles": "O=C(Nc1cccc(N2CCCC2)c1)c1ccccc1Br", "note": "[compound 30]", "values": [{"measurement": "activity in the iCa2+ assay (in words)", "setting": "PAR1 [4]", "result": "evidence of activation"}]}
{"smiles": "O=C(Nc1cccc(NC(=O)C2CCCO2)c1)c1ccccc1Br", "note": "(centres unmarked) [compound 36]", "values": [{"measurement": "activity in the iCa2+ assay (in words)", "setting": "PAR1 [4]", "result": "only modest inhibition"}]}
{"smiles": "O=C(Nc1cccc(NC(=O)C2CCOC2)c1)c1ccccc1Br", "note": "(centres unmarked) [compound 37]", "values": [{"measurement": "activity in the iCa2+ assay (in words)", "setting": "PAR1 [4]", "result": "only modest inhibition"}]}
{"smiles": "O=C(Nc1cccc(NC(=O)c2ccccc2Br)c1)c1cocn1", "note": "[compound 39]", "values": [{"measurement": "activity in the iCa2+ assay (in words)", "setting": "PAR1 [4]", "result": "very good inhibition"}, {"measurement": "inhibition of PAR1", "setting": "PAR1 [4]; selectivity study: parmodulin 10 μM, TFLLRN-NH2 3.16 μM", "result": "less than 75%"}]}
